Results from ChEMBL document CHEMBL3997852, “Discovery of Fluorine-Containing Benzoxazinyl-oxazolidinones for the Treatment of Multidrug Resistant Tuberculosis” (ACS Med Chem Lett, 2017).
≈ marks a conversion by molar mass, not a printed value.

Columns and labels:
[1] = Selectivity index, ratio of IC50 for African green monkey Vero cells to MIC for Mycobacterium tuberculosis H37Rv
Vero = assay: Cytotoxicity against African green monkey Vero cells assessed as growth inhibition after 48 hrs by MTT assay; format: ADME, cell-based; conditions: Chlorocebus sabaeus
[2] = test system: Mycobacterium tuberculosis; assay: Antitubercular activity against Mycobacterium tuberculosis H37Rv after 7 days by microplate alamar blue assay; format: functional; conditions: 168 h
In short: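 Microplate alamar blue assay on M. tuberculosis H37Rv. The MIC is the lowest concentration that reduces fluorescence by ≥90% relative to the mean of replicate bacterium-only controls.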

[3] = Metabolic stability in CD1 mouse liver microsomes assessed as compound remaining at 0.1 uM in presence of NADPH after 30 mins by LC/MS method; format: ADME, microsome; conditions: read-out: Stability
Liver [4] = assay: Metabolic stability in CD1 mouse liver microsomes at 0.1 uM in absence of NADPH after 30 mins by LC/MS method; format: ADME, microsome; conditions: 0.5 h
[5] = Tmax in Balb/c mouse at 100 mg/kg, po measured over 24 hrs by LC/TSQ quantum access mass spectrometric method; format: ADME, organism-based; conditions: in vivo
Liver [6] = assay: Metabolic stability in human liver microsomes at 0.1 uM in absence of NADPH after 30 mins by LC/MS method; format: ADME, microsome; conditions: 0.5 h
[7] = Tmax in Balb/c mouse at 10 mg/kg, iv measured over 24 hrs by LC/TSQ quantum access mass spectrometric method; format: ADME, organism-based; conditions: in vivo
[8] = AUC (0 to infinity) in Balb/c mouse at 10 mg/kg, iv measured over 24 hrs by LC/TSQ quantum access mass spectrometric method; format: ADME, organism-based; design: dose 10 mg/kg, time infinity, route intravenous; conditions: in vivo
[9] = Plasma elimination half life in Balb/c mouse at 10 mg/kg, iv measured over 24 hrs by LC/TSQ quantum access mass spectrometric method; format: ADME, organism-based; conditions: read-out: beta t1/2 (converted)
[10] = Cmax in Balb/c mouse at 10 mg/kg, iv measured over 24 hrs by LC/TSQ quantum access mass spectrometric method; format: ADME, organism-based; design: dose 10 mg/kg, route intravenous; conditions: in vivo
[11] = Plasma elimination half life in Balb/c mouse at 100 mg/kg, po measured over 24 hrs by LC/TSQ quantum access mass spectrometric method; format: ADME, organism-based; conditions: read-out: beta t1/2 (converted)
HepG2 = assay: Cytotoxicity against human HepG2 cells after 48 hrs by MTT assay; conditions: HepG2, 48 h
[12] = Cmax in Balb/c mouse at 100 mg/kg, po measured over 24 hrs by LC/TSQ quantum access mass spectrometric method; format: ADME, organism-based; design: dose 100 mg/kg, route oral; conditions: in vivo
[13] = Metabolic stability in human liver microsomes assessed as compound remaining at 0.1 uM in presence of NADPH after 30 mins by LC/MS method; format: ADME, microsome; conditions: read-out: Stability
[14] = AUC (0 to infinity) in Balb/c mouse at 100 mg/kg, po measured over 24 hrs by LC/TSQ quantum access mass spectrometric method; format: ADME, organism-based; design: dose 100 mg/kg, route oral, time infinity; conditions: in vivo
[15] = MRT in Balb/c mouse at 10 mg/kg, iv measured over 24 hrs by LC/TSQ quantum access mass spectrometric method; format: ADME, organism-based; conditions: in vivo
[16] = MRT in Balb/c mouse at 100 mg/kg, po measured over 24 hrs by LC/TSQ quantum access mass spectrometric method; format: ADME, organism-based; conditions: in vivo
[17] = Oral bioavailability in Balb/c mouse at 100 mg/kg measured over 24 hrs by LC/TSQ quantum access mass spectrometric method; format: ADME, organism-based; conditions: in vivo
[18] = Clearance in Balb/c mouse at 10 mg/kg, iv measured over 24 hrs by LC/TSQ quantum access mass spectrometric method; format: ADME, organism-based; conditions: in vivo
H9c2 = assay: Inhibition of mitochondrial protein synthesis in rat H9c2 cells after 5 days by In-Cell ELISA; conditions: H9c2, 120 h

Structure (SMILES)	selectivity ratio [1]	IC50 (Vero) [µg/mL]	MIC90 [2] [µg/mL]	further results
O=C(NC[C@@H]1OC(=O)N2c3cc(F)c(C4=CCN(CCO)CC4)cc3OC[C@@H]12)C1CCC1	58	> 64	1.1 (≈ 2.48 µM)	–
O=C1O[C@@H](CNc2ccon2)[C@@H]2COc3cc(C4=CCN(CCO)CC4)c(F)cc3N12	65	> 64	0.98 (≈ 2.28 µM)	–
CC(=O)NC[C@@H]1OC(=O)N2c3ccc(C4=CCN(CCO)CC4)cc3OC[C@@H]12	10	26.8 (≈ 69.1 µM)	2.65 (≈ 6.83 µM)	–
COC(=O)NC[C@@H]1OC(=O)N2c3cc(F)c(C4=CCN(C(=O)CO)CC4)cc3OC[C@@H]12	64	> 64	0.999 (≈ 2.29 µM)	–
O=C(CO)N1CC=C(c2cc3c(cc2F)N2C(=O)O[C@@H](Cn4ccnn4)[C@@H]2CO3)CC1	–	–	10.9 (≈ 25.4 µM)	–
CC(=O)NC[C@@H]1OC(=O)N2c3cc(F)c(C4CCN(CCO)CC4)cc3OC[C@@H]12	–	–	14.6 (≈ 35.8 µM)	–
O=C(CO)N1CC=C(c2cc3c(cc2F)N2C(=O)O[C@@H](COc4ccon4)[C@@H]2CO3)CC1	–	–	> 32	–
O=C(NC[C@@H]1OC(=O)N2c3cc(F)c(C4=CCN(CCO)CC4)cc3OC[C@@H]12)C1CC1	135	> 64	0.473 (≈ 1.1 µM)	–
CC(=O)NC[C@@H]1OC(=O)N2c3cc(F)c(C4=CCN(CCO)CC4)cc3OC[C@@H]12	111	> 64	0.578 (≈ 1.43 µM)	–
CC(=O)NC[C@@H]1OC(=O)N2c3cc(F)c(C4=CCN(C(=O)CO)CC4)cc3OC[C@@H]12	–	> 64	0.391 (≈ 0.932 µM)	remaining at 0.5 h, 0.1 µM [3]: 102%; Stability (Liver [4]): Stable; Tmax [5]: 2 h; Stability (Liver [6]): Stable; Tmax [7]: 1.8 min; AUC(0-inf) [8]: 12000 ng·h/mL; half-life [9]: 8.23 h; Cmax [10]: 11400 ng/mL; half-life [11]: 4.22 h; IC50 (HepG2): > 64 µg/mL; Cmax [12]: 30000 ng/mL; remaining at 0.5 h, 0.1 µM [13]: 103%; AUC(0-inf) [14]: 122000 ng·h/mL; MRT [15]: 2.54 h; MRT [16]: 4.12 h; bioavailability [17]: 102%; clearance [18]: 13.9 mL/min/kg; IC50 (H9c2): 9.19 µM
O=C(NC[C@@H]1OC(=O)N2c3cc(F)c(C4=CCN(C(=O)CO)CC4)cc3OC[C@@H]12)C1CC1	34	> 64	1.87 (≈ 4.19 µM)	–
CCC(=O)N1CC=C(c2cc3c(cc2F)N2C(=O)O[C@@H](CNC(C)=O)[C@@H]2CO3)CC1	–	–	6.36 (≈ 15.2 µM)	–
O=C(CO)N1CC=C(c2cc3c(cc2F)N2C(=O)O[C@@H](CNc4ccon4)[C@@H]2CO3)CC1	61	> 64	1.04 (≈ 2.35 µM)	–
COC(=O)NC[C@@H]1OC(=O)N2c3cc(F)c(C4=CCN(CCO)CC4)cc3OC[C@@H]12	26	57.4 (≈ 136 µM)	2.22 (≈ 5.27 µM)	–
CC(=O)NC[C@@H]1OC(=O)N2c3cc(F)c(C4=CCN(C(=O)[C@@H](O)CO)CC4)cc3OC[C@@H]12	133	> 64	0.483 (≈ 1.07 µM)	–
